# According to ChEMBL document CHEMBL1137451, “Synthesis and evaluation of antifungal properties of a series of the novel 2-amino-5-oxo-4-phenyl-5,6,7,8-tetrahydroquinoline-3-carbonitrile and its analogues” (Bioorg Med Chem, 2007):
# The source made the active and inactive calls. No cut-off for these calls is given here.
# Tests used:
# Candida albicans [1] = assay: Antifungal activity against Candida albicans 1 at 60 ug/disc after 24 hrs by disc diffusion method; type: functional; settings: for zone of inhibition at 60 µg/disc: read-out: IZ
# Procedure, shortened: (§1)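 Yeast suspensions (C. albicans strains 1, 2) and mycelial suspensions (F. oxysporum strains 1, 2; Mucor sp.) spread on YPG (0.3% yeast extract, 0.5% peptone, 1% glucose) or PDA agar. Compound applied on filter-paper discs at the stated amount; 28 °C, 24 h. Read-out is inhibition zone diameter. Controls: 50% v/v DMSO vehicle, cycloheximide, amphotericin B.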
# Candida albicans [2] = assay: Antifungal activity against Candida albicans 1 at 40 ug/disc after 24 hrs by disc diffusion method; type: functional; settings: for zone of inhibition at 40 µg/disc: read-out: IZ; procedure, shortened: as §1
# Candida albicans [3] = assay: Antifungal activity against Candida albicans 1 at 100 ug/disc after 24 hrs by disc diffusion method; type: functional; settings: read-out: IZ; procedure, shortened: as §1
# Candida albicans [4] = assay: Antifungal activity against Candida albicans 2 at 40 ug/disc after 24 hrs by disc diffusion method; type: functional; settings: for zone of inhibition at 40 µg/disc: read-out: IZ; procedure, shortened: as §1
# Candida albicans [5] = assay: Antifungal activity against Candida albicans 2 at 60 ug/disc after 24 hrs by disc diffusion method; type: functional; settings: for zone of inhibition at 60 µg/disc: read-out: IZ; procedure, shortened: as §1
# Candida albicans [6] = assay: Antifungal activity against Candida albicans 2 at 100 ug/disc after 24 hrs by disc diffusion method; type: functional; settings: read-out: IZ; procedure, shortened: as §1
# Fusarium oxysporum [7] = assay: Antifungal activity against Fusarium oxysporum 1 at 40 ug/disc after 24 hrs by disc diffusion method; type: functional; settings: for zone of inhibition at 40 µg/disc: read-out: IZ; procedure, shortened: as §1
# Fusarium oxysporum [8] = assay: Antifungal activity against Fusarium oxysporum 1 at 60 ug/disc after 24 hrs by disc diffusion method; type: functional; settings: for zone of inhibition at 60 µg/disc: read-out: IZ; procedure, shortened: as §1
# Fusarium oxysporum [9] = assay: Antifungal activity against Fusarium oxysporum 1 at 100 ug/disc after 24 hrs by disc diffusion method; type: functional; settings: read-out: IZ; procedure, shortened: as §1
# Fusarium oxysporum [10] = assay: Antifungal activity against Fusarium oxysporum 2 at 40 ug/disc after 24 hrs by disc diffusion method; type: functional; settings: for zone of inhibition at 40 µg/disc: read-out: IZ; procedure, shortened: as §1
# Fusarium oxysporum [11] = assay: Antifungal activity against Fusarium oxysporum 2 at 60 ug/disc after 24 hrs by disc diffusion method; type: functional; settings: for zone of inhibition at 60 µg/disc: read-out: IZ; procedure, shortened: as §1
# Fusarium oxysporum [12] = assay: Antifungal activity against Fusarium oxysporum 2 at 100 ug/disc after 24 hrs by disc diffusion method; type: functional; settings: read-out: IZ; procedure, shortened: as §1
# Mucor [13] = assay: Antifungal activity against Mucor at 40 ug/disc after 24 hrs by disc diffusion method; type: functional; procedure, shortened: as §1
# Mucor [14] = assay: Antifungal activity against Mucor at 60 ug/disc after 24 hrs by disc diffusion method; type: functional; procedure, shortened: as §1
# Mucor [15] = assay: Antifungal activity against Mucor at 100 ug/disc after 24 hrs by disc diffusion method; type: functional; procedure, shortened: as §1
# Candida albicans [16] = assay: Antifungal activity against Candida albicans 1 after 24 hrs by disc diffusion method; type: functional
# Procedure, shortened: (§2)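 Disc diffusion on Candida albicans strains 1 and 2 (yeast suspension), Fusarium oxysporum strains 1 and 2 and Mucor sp. (mycelial suspension), spread on YPG or PDA agar. Compound at graded amounts per filter-paper disc, 28 °C for 24 h. MIC taken as the lowest amount giving a 2 mm inhibition zone. Controls: 50% v/v DMSO vehicle, cycloheximide, amphotericin B.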
# Candida albicans [17] = assay: Antifungal activity against Candida albicans 2 after 24 hrs by disc diffusion method; type: functional; procedure, shortened: as §2
# Fusarium oxysporum [18] = assay: Antifungal activity against Fusarium oxysporum 1 after 24 hrs by disc diffusion method; type: functional; procedure, shortened: as §2
# Fusarium oxysporum [19] = assay: Antifungal activity against Fusarium oxysporum 2 after 24 hrs by disc diffusion method; type: functional; procedure, shortened: as §2
# Benjaminiella poitrasii [20] = assay: Inhibition of Benjaminiella poitrasii chitin synthase at 4 ug/mL
# Procedure, shortened: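 Chitin synthase from Benjaminiella poitrasii measured with and without compound at 4 µg/ml, using a non-radioactive chitin synthase assay. Nikkomycin Z used as reference.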
# Benjaminiella poitrasii [21] = assay: Inhibition of yeast hypha transition at 20 ug/mL after 4 hrs
Structure (SMILES),zone of inhibition at 60 µg/disc (Candida albicans [1]),zone of inhibition at 100 µg/disc (Candida albicans [3]),zone of inhibition at 60 µg/disc (Candida albicans [5]),zone of inhibition at 100 µg/disc (Candida albicans [6]),zone of inhibition at 60 µg/disc (Fusarium oxysporum [8]),zone of inhibition at 100 µg/disc (Fusarium oxysporum [9]),zone of inhibition at 40 µg/disc (Fusarium oxysporum [10]),zone of inhibition at 60 µg/disc (Fusarium oxysporum [11]),zone of inhibition at 100 µg/disc (Fusarium oxysporum [12]),Activity (Mucor [13]),Activity (Mucor [14]),Activity (Mucor [15]),MIC (Candida albicans [16]),MIC (Candida albicans [17]),MIC (Fusarium oxysporum [18]),MIC (Fusarium oxysporum [19]),inhibition (Benjaminiella poitrasii [20]),inhibition at 20 µg/mL (Benjaminiella poitrasii [21]),Activity (Candida albicans [2]),Activity (Fusarium oxysporum [7]),other results
N#Cc1c(N)nc2c(c1-c1cccc(N3C(=O)C=CC3=O)c1)C(=O)CCC2,5 mm,7 mm,5 mm,7 mm,3 mm,7 mm,3 mm,3 mm,7 mm,inactive,inactive,inactive,40 µg/disc,40 µg/disc,40 µg/disc,40 µg/disc,91%,95%,–,–,zone of inhibition at 40 µg/disc (Candida albicans [2]): 3 mm; zone of inhibition at 40 µg/disc (Candida albicans [4]): 3 mm; zone of inhibition at 40 µg/disc (Fusarium oxysporum [7]): 3 mm
N#Cc1c(N)nc2c(c1-c1cccc(NC(=O)CCN3CCOCC3)c1)C(=O)CCC2,2 mm,7 mm,2 mm,7 mm,3 mm,5 mm,2 mm,3 mm,5 mm,inactive,inactive,inactive,40 µg/disc,40 µg/disc,40 µg/disc,40 µg/disc,61%,95%,–,–,zone of inhibition at 40 µg/disc (Candida albicans [2]): 2 mm; zone of inhibition at 40 µg/disc (Candida albicans [4]): 2 mm; zone of inhibition at 40 µg/disc (Fusarium oxysporum [7]): 2 mm
COc1cc(-c2c(C#N)c(N)nc3c2C(=O)CCC3)cc(OC)c1OC,–,7 mm,–,7 mm,2 mm,4 mm,2 mm,2 mm,4 mm,inactive,inactive,inactive,100 µg/disc,100 µg/disc,20 µg/disc,20 µg/disc,81%,95%,inactive,–,Activity (Candida albicans [1]): inactive; Activity (Candida albicans [4]): inactive; Activity (Candida albicans [5]): inactive; zone of inhibition at 40 µg/disc (Fusarium oxysporum [7]): 2 mm
N#Cc1c(N)nc2c(c1-c1cccc(NC(=O)Nc3cccc(-c4c(C#N)c(N)nc5c4C(=O)CCC5)c3)c1)C(=O)CCC2,3 mm,7 mm,3 mm,7 mm,2 mm,6 mm,–,2 mm,6 mm,inactive,inactive,inactive,40 µg/disc,40 µg/disc,60 µg/disc,60 µg/disc,91%,95%,–,inactive,zone of inhibition at 40 µg/disc (Candida albicans [2]): 3 mm; zone of inhibition at 40 µg/disc (Candida albicans [4]): 3 mm; Activity (Fusarium oxysporum [10]): inactive
COc1ccc(NC(=O)Nc2cccc(-c3c(C#N)c(N)nc4c3C(=O)CCC4)c2)cc1,3 mm,6 mm,3 mm,6 mm,–,2 mm,–,–,2 mm,inactive,inactive,inactive,40 µg/disc,40 µg/disc,100 µg/disc,100 µg/disc,71%,95%,–,inactive,zone of inhibition at 40 µg/disc (Candida albicans [2]): 2 mm; zone of inhibition at 40 µg/disc (Candida albicans [4]): 2 mm; Activity (Fusarium oxysporum [8]): inactive; Activity (Fusarium oxysporum [10]): inactive; Activity (Fusarium oxysporum [11]): inactive
N#Cc1c(N)nc2c(c1-c1ccc([N+](=O)[O-])cc1)C(=O)CCC2,3 mm,5 mm,3 mm,5 mm,2 mm,3 mm,–,2 mm,3 mm,inactive,inactive,inactive,60 µg/disc,60 µg/disc,60 µg/disc,60 µg/disc,61%,95%,inactive,inactive,Activity (Candida albicans [4]): inactive; Activity (Fusarium oxysporum [10]): inactive
C[C@@H]1C[C@@H]([C@H](O)CC2CC(=O)NC(=O)C2)C(=O)[C@@H](C)C1 [CYCLOHEXIMIDE],4 mm,7 mm,4 mm,7 mm,5 mm,7 mm,3 mm,5 mm,7 mm,inactive,inactive,inactive,40 µg/disc,40 µg/disc,20 µg/disc,20 µg/disc,–,–,–,–,zone of inhibition at 40 µg/disc (Candida albicans [2]): 2 mm; zone of inhibition at 40 µg/disc (Candida albicans [4]): 2 mm; zone of inhibition at 40 µg/disc (Fusarium oxysporum [7]): 3 mm
Cc1ccc(-c2c(C(N)=O)c(N)nc3c2C(=O)CCC3)cc1,2 mm,4 mm,2 mm,4 mm,–,4 mm,–,2 mm,4 mm,inactive,inactive,inactive,60 µg/disc,60 µg/disc,100 µg/disc,100 µg/disc,66%,95%,inactive,inactive,Activity (Candida albicans [4]): inactive; Activity (Fusarium oxysporum [8]): inactive; Activity (Fusarium oxysporum [10]): inactive
COc1ccc(-c2c(C#N)c(N)nc3c2C(=O)CCC3)cc1,3 mm,4 mm,3 mm,4 mm,–,6 mm,3 mm,–,6 mm,inactive,inactive,inactive,60 µg/disc,60 µg/disc,100 µg/disc,100 µg/disc,81%,95%,inactive,inactive,Activity (Candida albicans [4]): inactive; Activity (Fusarium oxysporum [8]): inactive; Activity (Fusarium oxysporum [11]): inactive
CC(=O)Nc1nc2c(c(-c3ccc(C)cc3)c1C#N)C(=O)CCC2,3 mm,7 mm,3 mm,7 mm,3 mm,5 mm,–,3 mm,5 mm,inactive,inactive,inactive,60 µg/disc,60 µg/disc,60 µg/disc,60 µg/disc,66%,90%,inactive,inactive,Activity (Candida albicans [4]): inactive; Activity (Fusarium oxysporum [10]): inactive
N#Cc1c(N)nc2c(c1-c1ccccc1)C(=O)CCC2,2 mm,6 mm,2 mm,6 mm,3 mm,6 mm,3 mm,3 mm,6 mm,inactive,inactive,inactive,60 µg/disc,60 µg/disc,60 µg/disc,60 µg/disc,66%,90%,inactive,inactive,Activity (Candida albicans [4]): inactive
